Laboratory results: ChEMBL document CHEMBL4382230, “Structure-activity relationships, biological evaluation and structural studies of novel pyrrolonaphthoxazepines as antitumor agents” (Eur J Med Chem, 2019)
pIC50: −log10 of the molar value. Active and inactive are the calls of the source. The calls are words filed in the database; no cut-off is given here.

Experiments:
[1] = system: SCC-4; experiment: Cytotoxicity against human SCC4 cells after 48 hrs by MTT assay; type: functional, cell-based; settings: SCC-4, 48 h
How it was run: (§1)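 Cells (NCI-H929 in RPMI-1640 GlutaMAX; SCC4 in DMEM GlutaMAX; 10% FBS, 37 °C, 5% CO2) treated with increasing concentrations for 48 h. IC50 is the mean of three independent experiments.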

[2] = system: Ca9-22; experiment: Cytotoxicity against human Ca9-22 cells after 24 hrs by MTT assay; type: functional, cell-based; settings: Ca9-22, 24 h
[3] = system: NCI-H929; experiment: Cytotoxicity against human NCI-H929 cells after 48 hrs by MTT assay; type: functional, cell-based; settings: NCI-H929, 48 h; how it was run: as §1
[4] = system: SCC-4; experiment: Induction of apoptosis in human SCC4 cells at 50 uM after 48 hrs by Annexin V/propidium iodide staining-based flow cytometric analysis relative to control; type: functional
How it was run: (§2)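 Seeding density: NCI-H929 and Ca9.22 at 30×10^4 cells/mL, SCC4 at 15×10^4 cells/mL. Cells exposed 48 h to compound (500 nM; 50 μM in SCC4 for one compound) or vehicle (1% EtOH v/v). Annexin V/PI staining, flow cytometry, 10,000 cells gated on vehicle-treated cells. Three independent experiments, mean ± S.E.M, T-test.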

[5] = system: Ca9-22; experiment: Cytotoxicity against human Ca9-22 cells after 48 hrs by MTT assay; type: functional, cell-based; settings: Ca9-22, 48 h
[6] = system: Ca9-22; experiment: Induction of apoptosis in human Ca9-22 cells at 500 nM after 48 hrs by Annexin V/propidium iodide staining-based flow cytometric analysis relative to control; type: functional, cell-based; how it was run: as §2
[7] = system: Ca9-22; experiment: Cytotoxicity against human Ca9-22 cells after 72 hrs by MTT assay; type: functional, cell-based; settings: Ca9-22, 72 h

`CC(=O)OC1=C(c2ccccc2-c2ccccc2)Oc2ccccc2-n2cccc21` gave a pIC50 [1] of 5.03, a pIC50 [2] of 5.10 and a pIC50 [3] of less than 4.30. The Activity [4] was greater than 40%, the pIC50 [5] was 5.20 and the Activity [6] was “inactive”. For the same compound, the pIC50 [7] was 5.35.
